Assay results pooled from the literature.
Protocols differ between the studies behind these lines.
Target: Ephrin type-A receptor 8 (EPHA8, Homo sapiens, UniProt P29322)
One construct used (P29322 28-1005): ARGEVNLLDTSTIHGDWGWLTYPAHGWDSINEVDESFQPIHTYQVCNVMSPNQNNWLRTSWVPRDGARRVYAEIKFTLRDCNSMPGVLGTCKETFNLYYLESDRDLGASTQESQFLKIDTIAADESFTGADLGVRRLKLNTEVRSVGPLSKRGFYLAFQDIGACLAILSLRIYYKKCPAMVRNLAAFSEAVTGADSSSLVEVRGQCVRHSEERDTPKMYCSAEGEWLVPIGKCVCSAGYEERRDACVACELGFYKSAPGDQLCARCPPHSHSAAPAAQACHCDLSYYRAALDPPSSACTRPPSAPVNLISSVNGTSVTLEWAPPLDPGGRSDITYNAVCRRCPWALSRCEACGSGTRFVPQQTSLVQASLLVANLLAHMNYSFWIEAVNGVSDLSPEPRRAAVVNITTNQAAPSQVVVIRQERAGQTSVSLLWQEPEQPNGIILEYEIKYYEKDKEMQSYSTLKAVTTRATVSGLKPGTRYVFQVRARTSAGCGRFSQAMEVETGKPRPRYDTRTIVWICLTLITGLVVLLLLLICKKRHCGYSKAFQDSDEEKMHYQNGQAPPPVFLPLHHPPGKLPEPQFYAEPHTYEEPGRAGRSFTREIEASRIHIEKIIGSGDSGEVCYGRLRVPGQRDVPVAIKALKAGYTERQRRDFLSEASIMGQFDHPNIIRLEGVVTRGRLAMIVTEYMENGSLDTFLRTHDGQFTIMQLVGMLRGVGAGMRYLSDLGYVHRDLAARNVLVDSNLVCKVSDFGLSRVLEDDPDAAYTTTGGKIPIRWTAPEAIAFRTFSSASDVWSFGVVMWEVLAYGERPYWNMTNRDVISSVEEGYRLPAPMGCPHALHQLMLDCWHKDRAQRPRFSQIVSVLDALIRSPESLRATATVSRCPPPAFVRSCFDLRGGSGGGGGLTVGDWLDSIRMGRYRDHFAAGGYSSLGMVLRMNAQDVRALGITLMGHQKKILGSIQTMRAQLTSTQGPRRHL

Cn1cncc1[C@](O)(COc1ccc(C#N)cc1-c1ccc(OC(F)(F)F)cc1)c1ccc(C#N)cc1 — remaining binding (cell-free assay, competition with immobilised ligand; 1 µM): 72%
COc1cc(Nc2ncc(F)c(Nc3ccc4c(n3)NC(=O)C(C)(C)O4)n2)cc(OC)c1OC — inhibition (binding, competition with immobilised ligand; 10 µM): 58%
O=c1[nH]c2ccccc2n1C1CCN(Cc2ccc(-c3[nH]c4cc5ncnc5cc4nc3-c3ccccc3)cc2)CC1 — remaining signal (cell-free assay; 0.5 µM): 106%
Cc1nn(C)cc1-c1nc2c(N3CCN(Cc4ccc(Cl)cc4)CC3)c(Cl)cnc2[nH]1 — remaining binding (binding, competition with immobilised ligand; 1 µM): 100%
Cn1cc(-c2cccc(N3CCc4c(sc5c4CC(C)(C)C5)C3=O)c2CO)cc(Nc2ccncn2)c1=O — inhibition (enzyme activity, inhibitor; 1 µM): 1%
N#CC1(c2ccccn2)CCN(Cc2cc(C(=O)O)c(=O)n3ccccc23)CC1 — remaining binding (cell-free assay, competition with immobilised ligand; 1 µM): 100%
Cn1cc(-c2cc(F)cc(N3CCn4c(cc5c4CCCC5)C3=O)c2CO)cc(Nc2ccc(N3CCN(C4COC4)CC3)cn2)c1=O — inhibition (enzyme activity, inhibitor; 0.1 µM): 8%
Nc1ncc(-c2nc(N3CCOCC3)nc(N3CCOCC3)n2)c(C(F)F)n1 — remaining binding (cell-free assay, competition with immobilised ligand; 10 µM): 100%
COc1cc(Cl)c(C(=O)N[C@@H](CN[C@H]2CC[C@@H](N)CC2)Cc2ccc(C#N)cc2)cc1-c1ccc(CN[C@H](C)c2ccc(C)cc2)o1 — remaining activity (enzyme activity, inhibitor; 1 µM): 107%
COc1ncccc1-c1cnn2ccc(N3CCN(C(=O)OC(C)C)CC3)nc12 — remaining binding (binding, competition with immobilised ligand; 1 µM): 100%
CC(C)(C)c1cc(C=C(C#N)C#N)cc(Br)c1O — remaining activity (enzyme activity, inhibitor; 0.5 µM): 100%
